Test results: ChEMBL document CHEMBL1821628, “Anti-inflammatory endiandric acid analogues from the roots of Beilschmiedia tsangii” (J Nat Prod, 2011)

Columns and labels:
[1] = target: T1, Nitric oxide synthase, inducible (Mus musculus, UniProt P29477); conditions: raw264.7
T1 sequence (P29477 whole entry): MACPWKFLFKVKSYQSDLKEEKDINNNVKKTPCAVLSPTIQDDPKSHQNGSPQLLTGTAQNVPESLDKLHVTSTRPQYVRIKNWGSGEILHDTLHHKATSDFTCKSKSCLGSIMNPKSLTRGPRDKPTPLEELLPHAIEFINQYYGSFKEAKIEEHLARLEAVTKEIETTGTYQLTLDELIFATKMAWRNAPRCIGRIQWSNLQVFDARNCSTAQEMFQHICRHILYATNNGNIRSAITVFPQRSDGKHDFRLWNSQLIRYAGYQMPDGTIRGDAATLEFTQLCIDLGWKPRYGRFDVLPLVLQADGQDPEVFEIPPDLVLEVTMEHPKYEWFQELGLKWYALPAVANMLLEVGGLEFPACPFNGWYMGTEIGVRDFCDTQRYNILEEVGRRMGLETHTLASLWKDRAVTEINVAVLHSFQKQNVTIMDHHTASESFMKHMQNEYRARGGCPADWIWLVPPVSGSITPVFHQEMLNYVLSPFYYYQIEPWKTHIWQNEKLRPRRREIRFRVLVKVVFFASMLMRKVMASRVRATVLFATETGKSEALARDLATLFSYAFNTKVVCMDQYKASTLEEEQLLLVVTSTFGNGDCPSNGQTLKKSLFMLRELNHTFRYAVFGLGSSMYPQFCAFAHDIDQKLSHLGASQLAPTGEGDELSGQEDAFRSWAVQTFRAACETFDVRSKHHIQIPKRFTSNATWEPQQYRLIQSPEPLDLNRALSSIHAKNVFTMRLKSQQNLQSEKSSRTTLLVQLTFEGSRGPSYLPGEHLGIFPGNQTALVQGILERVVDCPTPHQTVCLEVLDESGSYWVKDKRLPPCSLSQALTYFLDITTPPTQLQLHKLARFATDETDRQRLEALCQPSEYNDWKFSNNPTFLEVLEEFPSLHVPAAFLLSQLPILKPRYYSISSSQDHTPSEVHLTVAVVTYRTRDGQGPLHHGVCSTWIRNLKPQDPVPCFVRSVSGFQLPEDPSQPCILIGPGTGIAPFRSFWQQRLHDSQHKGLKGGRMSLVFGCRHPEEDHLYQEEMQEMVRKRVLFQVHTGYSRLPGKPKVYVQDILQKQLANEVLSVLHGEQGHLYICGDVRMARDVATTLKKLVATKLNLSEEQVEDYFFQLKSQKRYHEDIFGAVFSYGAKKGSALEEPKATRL

[2] = target: T2, Nitric oxide synthase, inducible (Mus musculus) (UniProt P29477); test: Inhibition of iNOS in mouse RAW264.7 cells assessed as anti-inflammatory activity by measuring inhibition of LPS-induced nitric oxide production at 100 uM after 24 hrs; format: cell-based
T2 sequence (whole entry): T1 sequence (P29477 whole entry)
How it was run: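 RAW 264.7 murine macrophages grown to confluence over 24 h, then held 4 h in serum-free DMEM. Compounds or vehicle (0.1% DMSO) were added with or without LPS (200 ng/mL) for 24 h. Supernatant nitrite was measured by Griess reagent, 10 min at room temperature, A550, against a sodium nitrite standard curve. Results are % inhibition versus vehicle plus LPS; Emax is taken at 100 μM; mean ± SE.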

Compound	IC50 [1] [µM]	Emax [2] [%]
O=C(O)[C@H]1[C@H]2C=C[C@@H]3[C@@H]1C[C@H]1[C@H](CCCc4ccc5c(c4)OCO5)[C@@H]2[C@@H]31 (relative stereo)	58.2	77.9
O=C(O)/C=C/[C@H]1[C@@H]2C=C[C@@H]3[C@H]1C[C@H]1[C@H](CCCCCc4ccc5c(c4)OCO5)[C@H]2[C@@H]31 (relative stereo)	39.6	91.4
CC(C)CNC(=O)[C@H]1[C@H]2C=C[C@@H]3[C@@H]1C[C@H]1[C@H](CCCc4ccc5c(c4)OCO5)[C@@H]2[C@@H]31 (relative stereo)	16.4	72.1
COc1cc([C@@H]2O[C@@H](c3cc(OC)c4c(c3)OCO4)[C@H](C)[C@H]2C)cc(OC)c1OC (relative stereo)	49	63.4
COc1cc([C@@H]2O[C@@H](c3cc(OC)c4c(c3)OCO4)[C@H](C)[C@H]2C)cc2c1OCO2 (relative stereo)	52.5	65.6
COc1cc([C@@H]2O[C@@H](c3cc(OC)c4c(c3)OCO4)[C@H](C)[C@H]2C)cc(O)c1OC (relative stereo) [BEILSCHMINOL A]	51.5	86.6
CC(C)CNC(=O)[C@@H]1C=C[C@@H]2C[C@H]3[C@H](Cc4ccc5c(c4)OCO5)[C@H]4C=C[C@@H]1[C@@H]2[C@H]43 (relative stereo) [ENDIANDRAMIDE A]	9.59	97.3
O=C(O)[C@@H]1C=C[C@@H]2C[C@H]3[C@H](CCCc4ccc5c(c4)OCO5)[C@H]4C=C[C@@H]1[C@@H]2[C@H]43 (relative stereo) [TSANGIBEILIN A]	49.6	96.9
O=C(O)[C@@H]1C=C[C@@H]2C[C@H]3[C@H](Cc4ccc5c(c4)OCO5)[C@H]4C=C[C@@H]1[C@@H]2[C@H]43 (relative stereo) [TSANGIBEILIN B]	42.3	96.1
N=C(NCCC[C@H](N)C(=O)O)N[N+](=O)[O-] [NITROARGININE]	152	43.7
N=C(N)NN [PIMAGEDINE]	26.5	–
COc1cc(C(=O)O[C@@H](c2cc(OC)c(OC)c(OC)c2)[C@H](C)C(C)=O)cc(OC)c1OC [TSANGIN C]	51.4	85.5
